Source: PubChem
Rows were chosen to be rich in hits. Some 2.4% of all compounds tested hit in one or more screens of this group.
S1P4 antag – human S1P4 receptor antagonism | O95977 | S1P4-expressing cells, antagonist mode, reporter read-out | inhibition, % at 4.98 µM | 220,000 tested, 0.26% active; in the data active means inhibition above about 29%;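 further: 0% = wells stimulated with agonist and 100% = vehicle wells without agonist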
NPY Y2 blocker – NPY-Y2 (human) receptor antagonism; NPY-Y2 expressing cells, antagonist mode; inhibition, % at 2.7 µM; 140,000 tested, 0.99% active; AID 793; in the data active means inhibition above about 17%;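 further: 0% = vehicle with agonist challenge and 100% = reference antagonist with challenge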
Target sequence (P49146 whole entry, looked up): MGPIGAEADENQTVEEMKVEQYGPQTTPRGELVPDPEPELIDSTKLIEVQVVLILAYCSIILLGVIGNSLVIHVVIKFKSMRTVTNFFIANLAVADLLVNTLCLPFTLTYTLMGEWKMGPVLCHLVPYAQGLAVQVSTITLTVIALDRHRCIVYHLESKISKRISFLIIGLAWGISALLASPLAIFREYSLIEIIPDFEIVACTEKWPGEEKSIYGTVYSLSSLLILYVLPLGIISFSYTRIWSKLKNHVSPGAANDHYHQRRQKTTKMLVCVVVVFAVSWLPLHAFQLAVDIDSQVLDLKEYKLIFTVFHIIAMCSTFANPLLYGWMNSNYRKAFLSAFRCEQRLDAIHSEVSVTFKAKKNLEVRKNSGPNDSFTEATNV
NPY1 pot ag – potentiators or agonists of human neuropeptide Y receptor Y1; NPY-Y1 expressing cells, potentiator/agonist activation; P25929; AID 1304; activation, % at 3.6 µM; 220,000 tested, 0.37% active; in the data active means activation above about 33%, passing the limit was not always enough;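 further: cells stimulated with NPY at EC10 then isoproterenol at EC100; 0% = low agonist plus stimulus and 100% = saturating agonist plus stimulus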
S1P4 agonist – human S1P4 receptor agonism; 220,000 tested, 0.35% active; activation, % at 4.98 µM; S1P4-expressing cell line, agonist reporter assay; AID 1509; O95977; in the data active means activation above about 11%;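 further: 0% = DMSO vehicle and 100% = reference agonist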
NPY Y1 blocker – blocks the human neuropeptide Y Y1 receptor; HEK293-CNG Y1 cells, membrane potential fluorescence; NPY at EC95, then isoproterenol; inhibition, % at 3.6 µM; 200,000 tested, 1% active; AID 1040;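 active means inhibition above the campaign mean inhibition of all tested compounds plus 3 SD, cut at about 20% in these data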;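 further: 0% = DMSO wells given NPY plus isoproterenol and 100% = isoproterenol alone without NPY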
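Material: HEK293 cells with Y1 receptor plus CNG channel; times: compound incubation 1 h at room temperature, readout 45 min post-stimulation; signal: fluorescence, membrane potential probe; read-out basis: fluorescence ratio normalized to % inhibition between controls; benchmarks: full-block control isoproterenol-only wells, zero-block control NPY plus isoproterenol wells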
NPY2 pot ag – potentiates or activates human NPY-Y2 receptor | P49146 | cells expressing NPY-Y2, potentiator/agonist read-out | activation, % at 3.6 µM | 220,000 tested, 0.45% active; in the data active means activation above about 27%;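 further: cells stimulated with NPY near EC25 plus isoproterenol at EC100; 0% = vehicle plus submaximal agonist and 100% = vehicle plus saturating agonist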
NPY-Y1 antag ct – human NPY-Y1 antagonism in NPY-Y2 counter-screen | 710 tested, 19% active | shares compounds with NPY Y2 blocker | AID 1256 | inhibition, % at 3.6 µM | cell-based NPY-Y1 antagonism counterscreen; in the data active means inhibition above about 20%;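 further: cells challenged with NPY then isoproterenol with cAMP sensed through a CNG channel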
NPY2 antag conf – confirmation of human neuropeptide Y receptor Y2 antagonists. HEK293 NPY-Y2 CNG channel, membrane potential fluorescence. inhibition, % at 2.8 µM. AID 1257. 710 tested, 32% active. shares compounds with NPY Y2 blocker;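 active means mean inhibition of triplicate wells above the hit cutoff set in the primary screen, cut at about 17% in these data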;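 further: 0% = DMSO with NPY challenge and 100% = BIIE0246 high control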
Active calls of the source: *; x = no result given.

SMILES	S1P4 antag	NPY Y2 blocker	NPY1 pot ag	S1P4 agonist	NPY Y1 blocker	NPY2 pot ag	NPY-Y1 antag ct	NPY2 antag conf
CCCc1nc(SCc2ccc(Cl)cc2Cl)n[nH]1	1	18*	-32	1	2	-4	3	7
C[C@]12CCC(=O)C=C1[C@H](O)C[C@@H]1[C@@H]2[C@@H](O)C[C@@]2(C)[C@H]1CC[C@]2(O)C(=O)CO	-28	0	117*	1	-13	101*	x	x
CC[n+]1c(/C=C(\C)Nc2ccccc2)sc2ccccc21	-10	23*	-18	-1	7	-1	10	15
Cc1nc(NC2=NCN(CCN3CCOCC3)CN2)nc2c(C)cccc12	-20	1	-2	0	5	6	x	x
Clc1ccc(OCCOCCOc2cccc3cccnc23)c(Br)c1	-6	18*	-66	0	1	-17	24*	53*
CC(C)NC(=O)NC(=O)COc1cccc2c1OC(C)(C)C2	-2	0	-7	0	-1	3	x	x
O=c1[nH]c2ccc(S(=O)(=O)N3CCN(c4ccccc4F)CC3)cc2s1	-10	18*	-6	0	1	2	3	11
CCN=C1S/C(=C\c2cc(OCC)c(O)cc2Br)C(=O)N1CC	-23	27*	-28	1	15	7	25*	43*
CCCCC(CC)C(=O)NCC(C)NC(=O)C(CC)CCCC (configuration not stated)	-11	24*	1	0	7	6	17	8
O=C(O)c1cc(-c2ccc(/C=N/Nc3ccc(Cl)cc3)o2)ccc1Cl	6	4	30	4	-8	20	x	x
O=C(NCc1nc2ccccc2[nH]1)c1ccc(Cl)c(S(=O)(=O)N2CCCC2)c1	2	1	-16	-2	-5	-5	x	x
CCNCc1ccc(OCc2ccccc2F)c(OC)c1	-21	x	-17	0	3	-3	x	x
O=c1n(Cc2ccc(Cl)cc2)c2sc3c(c2c2ncnn12)CCCC3	-10	41*	-31	-1	0	-15	22*	32*
COC(=O)C1NN=C(C(=O)c2ccccc2)C1c1ccccc1 (configuration not stated)	-25	3	6	1	-2	11	x	x
Cc1cc(Cl)c(OCCOCCN2CCCCC2)c(Br)c1	-5	3	10	-1	4	-5	x	x
CC1=Nc2ccccc2/C1=C/c1c(N)n2c(S(=O)(=O)C(C)C)nsc2nc1=O	-13	x	11	1	10	-27	x	x
c1ccc(-c2ccc(-c3cnc4n3CCCCC4)cc2)cc1	-4	24*	-31	-1	13	-15	9	17
O=C(CNCC1CCCO1)N1CCCCCC1 (configuration not stated)	-16	x	28	0	0	-5	x	x
O=C1CSC(c2nn(-c3ccccc3)cc2-c2cc3ccccc3oc2=O)N1Cc1ccco1 (configuration not stated)	0	18*	-39	0	7	-20	2	7
CCOC(=O)Cn1nc(-c2ccccc2)nc1-c1ccccc1	3	-2	3	1	12	4	x	x
CSc1nnc2c3cc(C)ccc3n(Cc3ccccc3)c2n1	-7	28*	-15	0	5	5	23*	42*
O=C(c1cccc([N+](=O)[O-])c1)c1ccc2c(c1)C(=O)NC2=O	22	x	-16	-1	6	-7	x	x
CC1CCC(C(C)C)C(OC(=O)C[n+]2cc(-c3ccc(Cl)cc3)n3c2CCC3)C1 (configuration not stated)	3	x	-30	0	x	-11	x	x
O=C(COc1ccccc1)NC1CCCc2ccccc21 (configuration not stated)	-3	4	5	0	7	7	x	x
COC(=O)c1ccc(CN2CCN(CCc3ccccc3)C(CCO)C2)cc1 (configuration not stated)	-1	x	15	0	2	-4	x	x
SMILES	S1P4 antag	NPY Y2 blocker	NPY1 pot ag	S1P4 agonist	NPY Y1 blocker	NPY2 pot ag	NPY-Y1 antag ct	NPY2 antag conf
S=C(NCCc1ccccc1)N/N=C/c1ccccc1Cl	3	43*	-57	-1	10	-23	18	18*
CC(/C=C1\SC(=S)N(NC(=O)c2ccc(C)cc2)C1=O)=C\c1ccccc1	-8	19*	-11	1	13	-18	17	20*
Cc1nc(-n2nnc3ccccc32)c2c3c(sc2n1)CCCC3	-3	22*	-23	0	15	-36	11	10
CCOC(=O)c1c(C)[nH]c(C)c1C(=O)COC(=O)[C@@H]1CCCN1S(=O)(=O)c1ccc(Cl)cc1	8	3	0	-1	7	-25	x	x
COc1ccc(C2Nc3ccccc3C(=O)N2Cc2ccco2)cc1COc1ccc(F)cc1 (configuration not stated)	-16	22*	-50	2	20	-21	10	9
Clc1ccc(-c2cc(CSc3cccc(Cl)c3)on2)cc1	-23	17*	-67	2	20	-32	10	16
CCN(CC)S(=O)(=O)c1cccc(NC(=O)CCNC(=O)c2ccc([N+](=O)[O-])cc2)c1	-9	x	-35	-1	x	-6	x	x
O=C(Nc1cnn(Cc2ccc(Cl)c(Cl)c2)c1)c1nc2ncccn2n1	5	1	10	1	2	-8	x	x
CN(C)c1ccc(/C=C/c2ccc3ccccc3[n+]2C)cc1	-40	3	-8	-2	-4	-6	x	x
CC(=O)Nc1cccc(NC(=O)CSc2ncc(-c3ccccc3)[nH]2)c1	-12	x	7	2	0	11	x	x
OCCNCc1cc(Br)ccc1OCc1ccccc1Cl	-12	22*	-68	1	5	-25	10	16
CNCc1ccccc1Sc1ccc(OC)cc1	5	20*	-34	-2	5	-17	2	6
CSCCC(NC(=O)c1ccc(Cl)cc1)C(=O)OCC(=O)Nc1ccc(C#N)cc1 (configuration not stated)	-5	1	-3	0	0	0	x	x
CC(Oc1ccccc1F)C(=O)Nc1ccc2ccccc2c1 (configuration not stated)	-4	14	-30	1	14	-17	x	x
COCCn1nnnc1C(c1cc(OC)ccc1OC)N1CCc2ccccc2C1 (configuration not stated)	-4	4	-5	-1	-4	-1	x	x
COc1ccc([N+](=O)[O-])cc1N(CC(O)CN1CCCCC1)S(=O)(=O)c1ccccc1 (configuration not stated)	-4	x	12	2	12	-3	x	x
N#C/C(=N\Nc1cccc(Cl)c1)C(=O)c1ccccc1	3	5	38	0	7	25	x	x
O=C(Cn1nc(-c2ccccc2)nc1-c1ccccc1)OC1CCCCC1	0	19*	-25	1	8	-21	8	6
